# Experimental data from PMC8247405 (British Journal of Clinical Pharmacology, 2020).
# How the values were obtained:
# [1] = tested on: Zucker diabetic fatty (ZDF) rats; test: Plasma fructosamine in ZDF rats; type: in vivo, rat; settings: any dose, 5‐week treatment
# Method in brief: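 ZDF rats were fed control chow or test-compound chow (0.002–0.0245% w/w) from 9 weeks of age; lean rats served as reference. K₂-EDTA blood was drawn from the caudal vein under isoflurane at baseline and after 5 weeks. It was centrifuged at 4°C, 10 min, 10 000 g, and plasma was stored at −80°C. Fructosamine was measured on a clinical chemistry analyser by a blinded experimenter.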
# type‐2 diabetes patients [2] = settings: human, in vivo
# [3] = tested on: Zucker diabetic fatty (ZDF) rats; test: Peripheral blood lymphocyte count in ZDF rats; type: in vivo, rat; settings: 5 weeks
# Method in brief: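 Male ZDF Fa/Fa rats, randomised by body weight at 9 weeks to control chow or chow with test compound at 0.002, 0.007 or 0.0245% w/w for 5 weeks; lean Fa/+ rats on control chow served as reference. Caudal-vein K₂-EDTA blood was taken under 1.5–2% isoflurane at baseline and 5 weeks. Lymphocytes were counted in fresh blood. Analysis was blinded, with 1-way ANOVA and Dunnett's test versus ZDF control.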
# [4] = Plasma pharmacokinetics of SAR247799 in diabetic rats, 5-week chow dosing; type: in vivo, Zucker diabetic fatty (ZDF) rats; settings: ZDF rats; for C (plasma concentration), mean / C (plasma concentration), median: 5 weeks postdosing; for AUC 0–24, mean / AUC 0–24, median: AUC0–24 = C × 24
# Method in brief: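 ZDF rats received test compound in chow at 0.002, 0.007 or 0.0245% w/w for 5 weeks. Plasma taken at 5 weeks was assayed by LC-MS/MS. AUC0–24 was computed as C × 24, taking the 5-week concentration as the average over the dosing interval.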
# [5] = tested on: Zucker diabetic fatty (ZDF) rats; test: Heart rate in ZDF rats; type: in vivo, rat; settings: low, intermediate and high dose, 5 weeks
# [6] = cited from earlier work
# [7] = tested on: Zucker diabetic fatty (ZDF) rats; test: Renal function; type: in vivo, rat; settings: 5 weeks
# Method in brief: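 ZDF rats on control or test-compound chow (0.002, 0.007, 0.0245% w/w) for 5 weeks, with lean controls. Creatinine clearance = urinary creatinine × urine volume / plasma creatinine, in µL/min. Kruskal–Wallis with Wilcoxon post hoc tests versus ZDF control.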
# type‐2 diabetes patients [8] = settings: human, in vivo; remark: listed apart in the source
# [9] = Plasma pharmacokinetics in type-2 diabetes patients; type: in vivo, human; settings: for AUC 0–24, mean / AUC 0–24, median / Cmax, mean / Cmax, median / Tmax, mean / Tmax, median / Rac_AUC 0–24 (accumulation ratio), mean / Rac_AUC 0–24 (accumulation ratio), median / Rac_C max (accumulation ratio), mean / Rac_C max (accumulation ratio), median: n 15
# Method in brief: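 Type-2 diabetes patients received 1 or 5 mg test compound orally once daily for 28 days (15 per dose cohort). Plasma was sampled at 4 and 12 h postdose on day 1, predose on days 2, 3 and 7, and 3 h postdose on days 14, 21 and 28. Samples were assayed by validated LC-MS/MS (LLOQ 5 ng/mL). Cmax, tmax, trapezoidal AUC0–24 and accumulation ratio were derived by a Bayesian population PK model built in healthy subjects.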
# type‐2 diabetes patients [10] = settings: human, in vivo; remark: listed apart in the source
# type‐2 diabetes patients [11] = settings: human, in vivo; remark: listed apart in the source
# type‐2 diabetes patients [12] = tested on: type‐2 diabetes patients; design: species or system human; settings: in vivo
# patients = settings: in vivo; cited from earlier work
# [13] = 0.007% (w/w) in chow (intermediate)
compound,measurement,setting,value
Cc1cc(-c2nc3cnc(Oc4cccc(Cl)c4)nc3o2)cc(C)c1OCC(=O)O [SAR247799],effect on plasma fructosamine,[1],did not alter fructosamine levels
same,"lymphocytes, mean reductions vs placebo",type‐2 diabetes patients [2],< 8%
same,decrease in peripheral blood lymphocytes,[3]; high dose 0.0245% (w/w) chow,35%
same,effect on peripheral blood lymphocytes,[3]; intermediate dose 0.007% (w/w) chow,did not reduce lymphocytes
same,effect on peripheral blood lymphocytes,[3]; low dose 0.002% (w/w) chow,did not reduce lymphocytes
same,"C (plasma concentration), mean",[4]; 0.002% (w/w) in chow (low),0.0944 µg/mL
same,"C (plasma concentration), median",[4]; 0.002% (w/w) in chow (low),0.0917 µg/mL
same,"AUC 0–24, mean",[4]; 0.002% (w/w) in chow (low),2270 ng·h/mL
same,"AUC 0–24, median",[4]; 0.002% (w/w) in chow (low),2200 ng·h/mL
same,"C (plasma concentration), mean",[4]; [13],0.423 µg/mL
same,"C (plasma concentration), median",[4]; [13],0.432 µg/mL
same,"AUC 0–24, mean",[4]; [13],10200 ng·h/mL
same,"AUC 0–24, median",[4]; [13],10400 ng·h/mL
same,"C (plasma concentration), mean",[4]; 0.0245% (w/w) in chow (high),4.43 µg/mL
same,"C (plasma concentration), median",[4]; 0.0245% (w/w) in chow (high),4.60 µg/mL
same,"AUC 0–24, mean",[4]; 0.0245% (w/w) in chow (high),106000 ng·h/mL
same,"AUC 0–24, median",[4]; 0.0245% (w/w) in chow (high),110000 ng·h/mL
same,"increase in plasma concentration, high vs intermediate dose",[4]; for a 3.5‐fold increase in dose,10.5 fold
same,steady state AUC0–24h,[4]; intermediate dose,10.2 µg/mL
same,steady state AUC0–24h,[4]; low dose,2.27 µg/mL
same,effect on heart rate,[5],None of the doses of SAR247799 altered heart rate
same,elimination half‐life,[6],32 h
same,change in creatinine clearance,[7]; high dose,lesser (nonsignificant) increase
same,reduction in urinary protein:creatinine ratio,[7]; high dose,statistically significant
same,effect on urinary output,[7]; intermediate dose,significantly blunted the increase in urinary output
same,fractional excretion of electrolytes (Na+ and Cl−),[7]; intermediate dose,levels similar to lean control rats
same,increase in creatinine clearance compared to vehicle‐treated ZDF rats,[7]; intermediate dose,2.5 fold
same,reduction in urinary protein:creatinine ratio,[7]; intermediate dose,statistically significant
same,change in creatinine clearance,[7]; low dose,no increase
same,effect on urinary protein:creatinine ratio,[7]; low to high dose,dose‐dependent reduction
same,effect on urinary protein:creatinine ratio,[7]; lowest dose,partial effect
same,effect on blood pressure,type‐2 diabetes patients [8],did not affect blood pressure
same,steady state AUC0–24h,[9]; 1‐mg/d human dose,2.97 µg/mL
same,steady state AUC0–24h,[9]; 5‐mg/d human dose,14.9 µg/mL
same,"AUC 0–24, mean","[9]; day 1, 1 mg oral once daily",1030 ng·h/mL
same,"AUC 0–24, median","[9]; day 1, 1 mg oral once daily",983 ng·h/mL
same,"Cmax, mean","[9]; day 1, 1 mg oral once daily",57.4 ng/mL
same,"Cmax, median","[9]; day 1, 1 mg oral once daily",53.8 ng/mL
same,"Tmax, mean","[9]; day 1, 1 mg oral once daily",2.68 h
same,"Tmax, median","[9]; day 1, 1 mg oral once daily",2.50 h
same,"AUC 0–24, mean","[9]; day 1, 5 mg oral once daily",5310 ng·h/mL
same,"AUC 0–24, median","[9]; day 1, 5 mg oral once daily",5310 ng·h/mL
same,"Cmax, mean","[9]; day 1, 5 mg oral once daily",310 ng/mL
same,"Cmax, median","[9]; day 1, 5 mg oral once daily",315 ng/mL
same,"Tmax, mean","[9]; day 1, 5 mg oral once daily",2.42 h
same,"Tmax, median","[9]; day 1, 5 mg oral once daily",2.50 h
same,accumulation ratio,"[9]; day 1 to day 14, 1 and 5 mg/d",2.5–2.9
same,"AUC 0–24, mean","[9]; day 14, 1 mg oral once daily",2970 ng·h/mL
same,"AUC 0–24, median","[9]; day 14, 1 mg oral once daily",2780 ng·h/mL
same,"Cmax, mean","[9]; day 14, 1 mg oral once daily",152 ng/mL
same,"Cmax, median","[9]; day 14, 1 mg oral once daily",147 ng/mL
same,"Rac_AUC 0–24 (accumulation ratio), mean","[9]; day 14, 1 mg oral once daily",2.86
same,"Rac_AUC 0–24 (accumulation ratio), median","[9]; day 14, 1 mg oral once daily",2.70
same,"Rac_C max (accumulation ratio), mean","[9]; day 14, 1 mg oral once daily",2.66
same,"Rac_C max (accumulation ratio), median","[9]; day 14, 1 mg oral once daily",2.50
same,"Tmax, mean","[9]; day 14, 1 mg oral once daily",2.24 h
same,"Tmax, median","[9]; day 14, 1 mg oral once daily",2.25 h
same,"AUC 0–24, mean","[9]; day 14, 5 mg oral once daily",14900 ng·h/mL
same,"AUC 0–24, median","[9]; day 14, 5 mg oral once daily",14800 ng·h/mL
same,"Cmax, mean","[9]; day 14, 5 mg oral once daily",779 ng/mL
same,"Cmax, median","[9]; day 14, 5 mg oral once daily",760 ng/mL
same,"Rac_AUC 0–24 (accumulation ratio), mean","[9]; day 14, 5 mg oral once daily",2.79
same,"Rac_AUC 0–24 (accumulation ratio), median","[9]; day 14, 5 mg oral once daily",2.73
same,"Rac_C max (accumulation ratio), mean","[9]; day 14, 5 mg oral once daily",2.54
same,"Rac_C max (accumulation ratio), median","[9]; day 14, 5 mg oral once daily",2.46
same,"Tmax, mean","[9]; day 14, 5 mg oral once daily",2.15 h
same,"Tmax, median","[9]; day 14, 5 mg oral once daily",2.25 h
same,Patients with TEAE: Arthropod sting,type‐2 diabetes patients [10],0 n (%)
same,Patients with TEAE: Contusion,type‐2 diabetes patients [10],0 n (%)
same,Patients with TEAE: Diarrhoea,type‐2 diabetes patients [10],0 n (%)
same,Patients with TEAE: Dyspepsia,type‐2 diabetes patients [10],0 n (%)
same,Patients with TEAE: Headache,type‐2 diabetes patients [10],1 (6.7%) n (%)
same,"Patients with TEAE: Injury, poisoning and procedural complications",type‐2 diabetes patients [10],0 n (%)
same,Patients with TEAE: Leading to treatment discontinuation,type‐2 diabetes patients [10],0 n (%)
same,Patients with TEAE: Nausea,type‐2 diabetes patients [10],1 (6.7%) n (%)
same,Patients with TEAE: Oropharyngeal pain,type‐2 diabetes patients [10],0 n (%)
same,Patients with TEAE: Otitis externa,type‐2 diabetes patients [10],0 n (%)
same,Patients with TEAE: Severe AE,type‐2 diabetes patients [10],0 n (%)
same,Patients with TEAE: Skin abrasion,type‐2 diabetes patients [10],0 n (%)
same,Patients with TEAE: Traumatic haematoma,type‐2 diabetes patients [10],0 n (%)
same,Patients with TEAE: Ventricular extrasystoles,type‐2 diabetes patients [10],0 n (%)
same,tolerability,type‐2 diabetes patients [10],well tolerated
same,heart rate increase,type‐2 diabetes patients [11],no increase
same,"heart rate, mean difference vs placebo (maximum decrease)",type‐2 diabetes patients [11],−6.4 beats/min
same,mean heart rate increase,type‐2 diabetes patients [11],0–4 beats/min
same,overall effect on FMD,type‐2 diabetes patients [12],dose‐dependent improvement in FMD
CCC(CC)CC1(C(=O)Nc2ccccc2SC(=O)C(C)C)CCCCC1 [dalcetrapib],effect on FMD and CV events,patients,neutral on both FMD and CV events
